Measurements from different studies.
GSK3B: Glycogen synthase kinase-3 beta (GSK3B, Homo sapiens, UniProt P49841)
MLNR: Motilin receptor (MLNR, Homo sapiens, UniProt O43193)
PTGS2: Prostaglandin G/H synthase 2 (PTGS2, Ovis aries, UniProt P79208)

Structure (SMILES)	target	assay	system	setting	inhibition [%]
CC(=O)NCCc1ccc(O)c(-c2c(O)c(O)c3c(c2O)C(=O)c2c(cc(O)c(C(=O)O)c2C(=O)O)C3=O)c1	GSK3B	enzyme activity, inhibitor, ADP detection	–	100 µM	75.3
CS(=O)(=O)Nc1cccc(-c2csc(NC(=O)CSc3nc4nccnc4c(=O)n3CCc3ccccc3)n2)c1	Phosphatidylinositol 4-kinase type 2-beta (PI4K2B, Homo sapiens, UniProt Q8TCG2)	enzyme activity, inhibitor	–	10 µM	-5
Cc1[nH]c(=O)c(C#N)cc1-c1ccncc1	GSK3B	enzyme activity, inhibitor, ADP detection	–	100 µM	27.6
CNc1cc(Oc2cc(C(=O)Nc3cc(N4CCN(C)CC4)cc(C(F)(F)F)c3)ccc2C)ncn1	1-phosphatidylinositol 3-phosphate 5-kinase (PIKFYVE, Homo sapiens, UniProt Q9Y2I7)	target engagement in cells, inhibitor, chemoproteomics	Huh-7	1 µM	-98.4
CN1CC(Oc2cnc(C#N)cc2-c2ccn3nc(NC(=O)C4CC4)cc3c2)C1	[Pyruvate dehydrogenase (acetyl-transferring)] kinase isozyme 2, mitochondrial (PDK2, Homo sapiens, UniProt Q15119)	enzyme activity, inhibitor	–	1 µM	17
Ic1cccc2cnccc12	Protein mono-ADP-ribosyltransferase PARP11 (PARP11, Homo sapiens, UniProt Q9NR21)	enzyme activity, inhibitor	–	10 µM	26
COc1cc(NC(C)=O)c(Cl)cc1C(=O)Nc1nccs1	MLNR	cell-free assay	–	10 µM	21.6
O=C([O-])c1ccccc1-c1c2cc(I)c(=O)c(I)c-2oc2c(I)c([O-])c(I)cc12.[Na+].[Na+]	GSK3B	enzyme activity, inhibitor, ADP detection	–	100 µM	87.5
C[C@@H]1O[C@@H](OC[C@H]2O[C@@H](O[C@H]3[C@H](Oc4c(-c5ccc(O)cc5)oc5cc(O)cc(O)c5c4=O)O[C@H](CO)[C@@H](O)[C@@H]3O)[C@H](O)[C@@H](O)[C@@H]2O)[C@H](O)[C@H](O)[C@H]1O	PTGS2	enzyme activity, inhibitor, absorbance	–	50 µM	57.5
O=C1OC(CN2CCOCC2)CN1/N=C/c1ccc([N+](=O)[O-])o1 (stereo not shown)	GSK3B	enzyme activity, inhibitor, ADP detection	–	100 µM	20.2
CCN(c1cc(C#CCN2CCOCC2)cc(C(=O)NCc2c(C)cc(C)[nH]c2=O)c1C)[C@H]1CC[C@H](N(C)CCOC)CC1	Protein arginine N-methyltransferase 8 (PRMT8, Homo sapiens, UniProt Q9NR22)	enzyme activity, inhibitor	–	1 µM	9
O=C(c1ccc(Cl)cc1)N(Cc1ccccc1)C1CCCCC1	Vasopressin V1a receptor (AVPR1A, Homo sapiens, UniProt P37288)	cell-free assay	–	10 µM	47.7
C[C@@H]1O[C@@H](OC[C@H]2O[C@@H](Oc3c(-c4ccc(O)cc4)oc4cc(O)cc(O)c4c3=O)[C@H](O[C@@H]3O[C@H](CO)[C@@H](O)[C@H](O)[C@H]3O)[C@@H](O)[C@@H]2O)[C@H](O)[C@H](O)[C@H]1O	PTGS2	enzyme activity, inhibitor, absorbance	–	50 µM	53.8
CC[C@H]1C(=O)OC[C@@H]1Cc1cncn1C.O=[N+]([O-])O	GSK3B	enzyme activity, inhibitor, ADP detection	–	100 µM	28.2
C[C@@H]1O[C@@H](O[C@H]2[C@H](Oc3c(-c4ccc(O)cc4)oc4cc(O)cc(O)c4c3=O)O[C@H](CO[C@@H]3O[C@H](CO)[C@@H](O)[C@H](O)[C@H]3O)[C@@H](O)[C@@H]2O)[C@H](O)[C@H](O)[C@H]1O	PTGS2	enzyme activity, inhibitor, absorbance	–	50 µM	57.7
CN(C)C1CCN(CC#Cc2nn(C3CCCC3)c3nc(NCc4ccccc4)ncc23)C1 (stereo not shown)	MAP kinase-activated protein kinase 2 (MAPKAPK2, Homo sapiens, UniProt P49137)	enzyme activity, inhibitor, FRET	–	0.1 µM	-2
COc1cc([C@@H]2c3cc4c(cc3[C@@H](O[C@@H]3O[C@@H]5CO[C@@H](C)O[C@H]5[C@H](O)[C@H]3O)[C@H]3COC(=O)[C@H]23)OCO4)cc(OC)c1O	GSK3B	enzyme activity, inhibitor, ADP detection	–	100 µM	15.4
O=c1c(O)c(-c2ccc(O)cc2)oc2cc(O[C@@H]3O[C@H](CO)[C@@H](O)[C@H](O)[C@H]3O)cc(O)c12	PTGS2	enzyme activity, inhibitor, absorbance	–	50 µM	66.3
Oc1cccc(Nc2nc(-c3ccc(F)cc3F)cs2)c1	MLNR	cell-free assay	–	10 µM	6.5
